Common to all, as to format: physicochemical
Data set [1] in a line: Transnitrosation activity assessed as pseudo first order rate constant at 0.45 mM in presence of 5 mM GSH at pH 2.2 at 37 degC under dark condition. To be noted: pH 2.2, 450 µM. The gist of the method: (§1)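 Pseudo-first-order kobs for GSNO formation was measured at 0.45 mM N-nitrosamine, 5.0 mM GSH with DTPA, and 37 °C, with pH set by HCl (pH-rate profile 1.4–3.3). kobs was the least-squares slope of the initial linear part of ln{[GSNO∞]/([GSNO∞]−[GSNO])} versus time, taking GSNO∞ as the initial nitroso compound level (0.45 mM). There were three separate trials.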

Data set [2] can be described thus: Transnitrosation activity assessed as pseudo first order rate constant at 0.45 mM in presence of 5 mM GSH at pH 2 at 37 degC under dark condition. The conditions noted are these: pH 2, 450 µM. The gist of the method: as §1
A short description of data set [3]: Transnitrosation activity assessed as compound consumption level at 0.45 mM in presence of 5 mM GSH at pH 1.5 at 37 degC under dark condition after 24 hrs. The conditions noted are these: pH 1.5, 24 h, 450 µM. In short, it runs like this: (§2)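 Nitrosamine (4.5 mM acetonitrile stock, 0.45 mM final) added to GSH (5.0 mM) with DTPA. The mixture was acidified to pH 1.5 with 0.1 M HCl and held at 37 °C in the dark. GSNO formation was followed against time, and data were taken after 24 h.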

A short description of data set [4]: Transnitrosation activity assessed as pseudo first order rate constant at 0.45 mM in presence of 5 mM GSH at pH 1.5 at 37 degC under dark condition. The conditions noted are these: pH 1.5, 450 µM. In short, it runs like this:
as §1

Data set [5] is described as follows: Transnitrosation activity assessed as S-nitrosoglutathione yield at 0.45 mM in presence of 5 mM GSH at pH 1.5 at 37 degC under dark condition after 24 hrs. The conditions noted are these: pH 1.5, 24 h, 450 µM. The gist of the method: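 Reaction run at 0.45 mM N-nitrosamine and 5.0 mM GSH, with DTPA, at pH 1.5 (HCl) and 37 °C in the dark. After 24 h, yield was calculated as GSNO formed divided by N-nitrosamine consumed.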

Data set [6] is described as follows: Transnitrosation activity assessed as pseudo first order rate constant at 0.45 mM in presence of 5 mM GSH at pH 3.4 at 37 degC under dark condition. To be noted: pH 3.4, 450 µM.
The nature of data set [7]: Transnitrosation activity assessed as pseudo first order rate constant at 0.45 mM in presence of 5 mM GSH at pH 1.4 at 37 degC under dark condition. The conditions noted are these: pH 1.4, 450 µM. The gist of the method:
as §1

Data set [8] can be described thus: Transnitrosation activity assessed as pseudo first order rate constant at 0.45 mM in presence of 5 mM GSH at pH 2.8 at 37 degC under dark condition. To be noted: pH 2.8, 450 µM. In short, it runs like this: as §1
A short description of data set [9]: Transnitrosation activity assessed as pseudo first order rate constant at 0.45 mM in presence of 5 mM GSH at pH 1.7 at 37 degC under dark condition. The conditions noted are these: pH 1.7, 450 µM. In short, it runs like this: as §1
A short description of data set [10]: Transnitrosation activity assessed as S-nitrosoglutathione level at 0.45 mM in presence of 5 mM GSH at pH 1.5 at 37 degC under dark condition. The conditions noted are these: pH 1.5, 450 µM. In short, it runs like this:
as §2

The results in this text go back to ChEMBL document CHEMBL3621094, “Effect of alkyl group on transnitrosation of N-nitrosothiazolidine thiocarboxamides” (Bioorg Med Chem, 2015).

For `NC(=S)C1CSCN1N=O` (stereo not drawn), the “log K” value is -4.73 in data set [1]; -5.24 in [2]; -6.37 in data set [6]; -3.73 in data set [7]; -6.16 in [8]; -4.24 in data set [9]. Moreover, the Activity worked out at 0.45 mM in [3], 95% in data set [5] and 0.43 mM in data set [10]. In addition, in data set [4], the K is recorded as 1301 ×10⁻⁷ /s.
In the case of `CNC(=S)C1CSCN1N=O` (stereo not drawn), the Activity in data set [3] turned out to be 0.45 mM; in [5] it was 85%; in data set [10], 0.38 mM. Besides, the K in data set [4] was found to be 464 ×10⁻⁷ /s.
In the case of `CN(C)C(=S)C1CSCN1N=O` (stereo not drawn), the results for the Activity in data set [3], in data set [5] and in [10] were 0.45 mM, 84% and 0.38 mM, respectively. The K in data set [4] was 405 ×10⁻⁷ /s.
